These results are taken from ChEMBL document CHEMBL1208718, “Rational design of a novel peripherally-restricted, orally active CB(1) cannabinoid antagonist containing a 2,3-diarylpyrrole motif” (Bioorg Med Chem Lett, 2010).

Each structure is given as a SMILES string.

Data set [1] concerns the target Cannabinoid receptor 1 (Rattus norvegicus, UniProt P20272). Description: Binding affinity to CB1 receptor in rat brain synaptosomal membranes. The format is cell membranes.
The target of data set [2] is T1, Cannabinoid receptor 2 (Rattus norvegicus) (UniProt Q9QZN9).
T1 sequence (whole entry): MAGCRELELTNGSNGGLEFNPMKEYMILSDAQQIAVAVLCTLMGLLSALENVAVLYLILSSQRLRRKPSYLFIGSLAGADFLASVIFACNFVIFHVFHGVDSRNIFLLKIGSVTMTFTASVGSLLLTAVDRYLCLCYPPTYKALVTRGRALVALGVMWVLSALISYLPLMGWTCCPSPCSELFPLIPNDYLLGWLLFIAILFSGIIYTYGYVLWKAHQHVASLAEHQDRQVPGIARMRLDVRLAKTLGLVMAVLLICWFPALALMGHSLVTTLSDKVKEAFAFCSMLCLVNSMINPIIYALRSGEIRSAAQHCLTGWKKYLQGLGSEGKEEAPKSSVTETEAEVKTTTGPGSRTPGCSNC
The data set can be described thus: Binding affinity to CB2 receptor in rat spleen homogenates at 1 uM. It counts as tissue-based.

For data set [3], the system named is Mus musculus. Description: Ex vivo displacement of [3H]CP-55940 from mouse brain homogenates without cerebellum at 10 mg/kg, iv after 30 mins. It counts as functional. The method in brief:
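Mice dosed iv at 10 mg/kg and killed by decapitation 30 min later. Brain homogenized without cerebellum, and inhibition of [3H]-CP55940 binding measured in the homogenate.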
(In a radioligand displacement assay an active substance lowers the binding of a labelled ligand.)

For data set [4], the system named is Mus musculus. The data set can be described thus: Reversal of CP-55940-induced inhibition of intestinal transit in po dosed mouse. The format is functional. An outline of the steps:
(§1)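 Mice dosed orally with antagonist, then given CP55940 0.15 mg/kg ip to inhibit intestinal transit. Reversal scored as DE50 (mg/kg po) or as % reversal at a single oral dose.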

Data set [5] concerns Mus musculus. Description: Reversal of CP-55940-induced hypothermia in po dosed mouse at 30 mg/kg, po. The format is functional. An outline of the steps: (§2)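 Mice dosed orally with antagonist, then challenged with CP55940 0.3 mg/kg ip to induce hypothermia. Reversal scored as DE50 (mg/kg po) or as % reversal at a single oral dose.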
For data set [6], the system named is Mus musculus. The data set can be described thus: Reversal of CP-55940-induced inhibition of intestinal transit in mouse at 10 mg/kg, po. The format is functional. More on the design: scale not given: the % may be the effect or the level left. An outline of the steps:
as §1

Data set [7] concerns Mus musculus. Description: Reversal of CP-55940-induced hypothermia in po dosed mouse. It counts as functional. The method in brief:
as §2

The nature of data set [8]: Drug level in Swiss CD1 mouse brain assessed per gram of tissue at 10 mg/kg, po after 6 hrs. It counts as ADME, organism-based. More on the design: dose 10 mg/kg, route oral. Conditions: read-out: Drug uptake. The method in brief: (§3)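 Male Swiss CD1 mice received a single oral 10 mg/kg dose. Drug levels were measured in plasma (ng/mL) and brain (ng/g tissue) over 24 h.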

Data set [9] can be described thus: Cmax in Swiss CD1 mouse at 10 mg/kg, po after 2 hrs. It counts as ADME, organism-based. Further details: dose 10 mg/kg, route oral. As to conditions: in vivo. An outline of the steps:
as §3

The test system of data set [10] is Liver microsomes. The data set can be described thus: Metabolic stability in human liver microsomes at 5 uM after 10 mins by HPLC analysis in presence of NADPH. The format is ADME, Microsome. The method in brief:
(§4)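 Hepatic microsomal fractions from mouse, rat and human were used at 1 mg/mL microsomal protein, with 10 min incubation of substrate.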
Background: Microsomes from liver hold many membrane-bound enzymes, among them those of drug oxidation.

The target in data set [11] is T2, Cannabinoid receptor 1 (Homo sapiens, UniProt P21554). The data set can be described thus: Antagonist activity at CB1 receptor in forskolin-stimulated human U373-MG cells assessed as inhibition of CP-55940-induced cAMP accumulation. It counts as functional, cell-based, U-373MG ATCC. An outline of the steps: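 Human U373-MG cells; forskolin-stimulated cAMP accumulation was inhibited with CP55940, and the antagonist was tested over a range of concentrations for reversal of that inhibition. The EC50 was derived from the concentration–response.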
Background: cAMP levels reflect the balance of adenylyl cyclase and phosphodiesterase activity.

Data set [12] can be described thus: Oral bioavailability in Swiss CD1 mouse at 10 mg/kg. As to conditions: in vivo.
The nature of data set [13]: Metabolic stability in mouse liver microsomes at 5 uM after 10 mins by HPLC analysis in presence of NADPH. The format is ADME, Microsome. An outline of the steps: as §4
The subject of data set [14] is Liver microsomes. Description: Metabolic stability in rat liver microsomes at 5 uM after 10 mins by HPLC analysis in presence of NADPH. It counts as ADME, Microsome. An outline of the steps: as §4
Data set [15] can be described thus: AUC (0 to 24 hrs) ratio in brain to plasma of Swiss CD1 mouse at 10 mg/kg, po. Further details: dose 10 mg/kg, route oral. It counts as ADME, organism-based.
Data set [16] concerns the target T2, Cannabinoid receptor 1. Description: Inhibition of human recombinant CB1 receptor expressed in CHO cells. It counts as cell-based.

Chain of Cannabinoid receptor 1 (Rattus norvegicus, UniProt P20272) (P20272 whole entry): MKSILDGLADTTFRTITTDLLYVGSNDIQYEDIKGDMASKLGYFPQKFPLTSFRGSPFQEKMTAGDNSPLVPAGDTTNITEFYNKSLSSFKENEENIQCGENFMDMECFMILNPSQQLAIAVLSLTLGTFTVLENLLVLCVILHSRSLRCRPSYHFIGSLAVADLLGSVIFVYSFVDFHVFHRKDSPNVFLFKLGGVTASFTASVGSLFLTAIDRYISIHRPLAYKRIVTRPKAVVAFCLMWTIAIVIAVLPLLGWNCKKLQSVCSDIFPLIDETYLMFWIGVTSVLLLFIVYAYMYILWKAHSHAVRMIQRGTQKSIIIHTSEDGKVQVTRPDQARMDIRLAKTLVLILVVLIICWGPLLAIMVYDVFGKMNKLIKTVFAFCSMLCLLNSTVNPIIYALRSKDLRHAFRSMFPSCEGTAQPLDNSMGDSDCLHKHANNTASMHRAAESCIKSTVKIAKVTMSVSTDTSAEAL
T2 sequence (P21554 whole entry): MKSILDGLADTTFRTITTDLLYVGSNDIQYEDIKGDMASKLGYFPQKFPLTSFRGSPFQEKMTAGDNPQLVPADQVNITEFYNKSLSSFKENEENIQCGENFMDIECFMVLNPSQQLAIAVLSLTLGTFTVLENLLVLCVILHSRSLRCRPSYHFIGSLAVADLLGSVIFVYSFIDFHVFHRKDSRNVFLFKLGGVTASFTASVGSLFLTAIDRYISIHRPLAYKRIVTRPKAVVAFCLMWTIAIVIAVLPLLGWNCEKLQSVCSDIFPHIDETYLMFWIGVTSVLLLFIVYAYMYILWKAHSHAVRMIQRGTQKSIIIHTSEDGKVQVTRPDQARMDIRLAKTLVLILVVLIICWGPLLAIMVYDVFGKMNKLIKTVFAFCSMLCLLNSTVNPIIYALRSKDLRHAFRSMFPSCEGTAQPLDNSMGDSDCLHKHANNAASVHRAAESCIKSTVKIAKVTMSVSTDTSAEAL

The IC50 is the point on the concentration scale where inhibition reaches its midpoint. One may read the inhibition as the percentage by which the read-out fell short of the control. In data set [1], `CC(C)(CCCn1c(C(=O)N2CCC(C(N)=O)(N3CCCCC3)CC2)cc(-c2ccc(Cl)cc2Cl)c1-c1ccc(Cl)cc1)C(=O)O` gave a concentration for half-maximal inhibition (IC50) of 160 nM. Also, the inhibition in [2] amounted to 52%.

The inhibition in vivo is the relative decrease from the control value, in per cent. Molecule `Cn1c(C(=O)N2CCC(C(N)=O)(N3CCOCC3)CC2)cc(-c2ccc(Cl)cc2Cl)c1-c1ccc(Cl)cc1` yielded an inhibition in vivo at 10 mg/kg in data set [3] of 32%. The same molecule came in with an IC50 in [1] of 34 nM. The molecule also registered an inhibition in [2] of 42%.

For `Cn1c(C(=O)N2CCC(C(N)=O)(c3ccccc3)CC2)cc(-c2ccc(Cl)cc2Cl)c1-c1ccc(Cl)cc1`, the inhibition in vivo at 10 mg/kg in data set [3] came to 86%. Also, the IC50 in [1] is 0.7 nM. Further, the inhibition in data set [2] worked out at 17%.

As usually defined, the ED50 is the midpoint of the dose-response relation. The molecule `CC1(C)CCN(C2(C(N)=O)CCN(C(=O)c3cc(-c4ccc(Cl)cc4Cl)c(-c4ccc(Cl)cc4)n3CCCNS(C)(=O)=O)CC2)CC1` displayed an inhibition in vivo at 10 mg/kg in data set [3] of 33%. In data set [1], this molecule returned an IC50 of 4.3 nM. The molecule further gave an inhibition in data set [2] of 27%. The ED50 in data set [4] was found to be 4.1 mg/kg. Further, in data set [5], the Activity was 0%.

As to `CS(=O)(=O)NCCCn1c(C(=O)N2CCC(C(N)=O)(N3CCCCC3)CC2)cc(-c2ccc(Cl)cc2Cl)c1-c1ccc(Cl)cc1`, in data set [3], 10 mg/kg produced 18% inhibition in vivo. Further, in data set [1], the IC50 was determined as 1.4 nM. This molecule also returned an inhibition in data set [2] of 16%. Further, the Activity in data set [6] is reported as 51%; in data set [5] it was 1%.

Consider `NC(=O)C1(N2CCCCC2)CCN(C(=O)c2cc(-c3ccc(Cl)cc3Cl)c(-c3ccc(Cl)cc3)n2CCC(=O)O)CC1`, for which the IC50 in data set [1] stood at 180 nM. In data set [2], this molecule returned an inhibition of 14%.

In data set [3], `CS(=O)(=O)CCn1c(C(=O)N2CCC(C(N)=O)(N3CCCCC3)CC2)cc(-c2ccc(Cl)cc2Cl)c1-c1ccc(Cl)cc1` came in with an inhibition in vivo at 10 mg/kg of 19%. The molecule also yielded an IC50 in [1] of 0.4 nM. This molecule gave an inhibition in data set [2] of 26%.

Regarding `Cc1c(C(=O)NN2CCCCC2)nn(-c2ccc(Cl)cc2Cl)c1-c1ccc(Cl)cc1` [RIMONABANT], in data set [3], at 10 mg/kg the inhibition in vivo was 100%. Moreover, the ED50 in data set [7] is 0.6 mg/kg; in data set [4], 1 mg/kg. This molecule also showed an inhibition in data set [2] of 66%.

In turn, `Cn1c(C(=O)N2CCC(C(N)=O)(N3CCCCC3)CC2)cc(-c2ccc(Cl)cc2Cl)c1-c1ccc(Cl)cc1` displayed an inhibition in vivo at 10 mg/kg in data set [3] of 96%. In data set [1], the concentration for half-maximal inhibition (IC50) is 0.2 nM. For the same molecule, in [2], the inhibition was 48%.

By Cmax is commonly meant the highest concentration seen after dosing. One may read the EC50 as the concentration needed to bring the measured effect to its halfway point. What is called bioavailability is the share of a dose that reaches the circulation, judged against a reference dose that is usually intravenous. As a reminder, the Kp is tissue or fluid exposure divided by exposure in the circulation. As to `CS(=O)(=O)NCCCn1c(C(=O)N2CCC(C(N)=O)(N3CCC(F)(F)CC3)CC2)cc(-c2ccc(Cl)cc2Cl)c1-c1ccc(Cl)cc1`, the concentration at 6 h in data set [8] came to 6.4 ng/g. The molecule also showed a Cmax in [9] of 570 ng/mL. Also, the Stability result in data set [10], in data set [13] and in [14] was “Stable” each time. Testing at 10 mg/kg in data set [3] gave an inhibition in vivo of 28%. Also, the IC50 in data set [1] came to 1 nM; in data set [16] it was 1.4 nM. Also, in data set [11], the EC50 was 15 nM. The bioavailability in data set [12] was found to be 37%. Moreover, the Kp in data set [15] stood at 0.01. Besides, the inhibition in data set [2] worked out at 39%. Moreover, the ED50 in [4] came to 2.4 mg/kg. Also, the Activity in data set [5] came to 0%.

As for `N#CCCn1c(C(=O)N2CCC(C(N)=O)(N3CCCCC3)CC2)cc(-c2ccc(Cl)cc2Cl)c1-c1ccc(Cl)cc1`, the inhibition in vivo at 10 mg/kg in [3] was determined as 39%. This molecule also showed a concentration for half-maximal inhibition (IC50) in data set [1] of 8 nM. Also, in data set [2], the inhibition came out at 18%.
